Laboratory results as given in article PMC5553283 (Journal of natural products, 2017).

What was measured:
[1] = test system: murine xenograft models of breast cancer; settings: systemic i.p. injection ref 23, 25; cited from earlier work
[2] = In vivo pharmacokinetic assessment in mice, plasma LC-MS; settings: 300 µg IV, mouse plasma
In short: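 Female athymic nude mice, 6–7 weeks, got a single 300 µg tail-vein bolus in 100 µL PBS/5% ethanol. Blood was taken by cardiac puncture under CO2 anaesthesia pre-dose, at end of infusion, 0.25, 0.5, 1 and 2 h (3–5 mice/time point). EDTA plasma (1,200 rcf, 10 min), 100 µL extracted into 1 mL cold ethyl acetate. Quantified against 1/X2-weighted linear calibration. Non-compartmental AUC by linear trapezoid, extrapolated to infinity.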

[3] = test system: SCC-4 xenografts; test: Antitumor efficacy of intratumorally administered taccalonolides; type: in vivo; settings: intratumoral
[4] = human, microsomes
[5] = Hydrolysis of the C-15 acetoxy group of AF to AJ; type: physicochemical; settings: serum in vitro

| SMILES | antitumor efficacy on systemic administration [1] | drug in the plasma 120 min after injection [2] | effect on tumor growth ([3]; 20 µg total dose) | effect on tumor growth ([3]; 80 µg total dose, over the course of the trial) | NADPH-free intrinsic clearance ([4]; pH 7.4) [mL/min/mg] | hydrolysis of the C-15 acetoxy group [5] | weight loss or other toxicities ([3]; two 40 µg injections on days 0 and 3) | rate of clearance (microsomal intrinsic clearance) [4] | NADPH-dependent intrinsic clearance ([4]; pH 7.4) [mL/min/mg] |
| --- | --- | --- | --- | --- | --- | --- | --- | --- | --- |
| CC(=O)O[C@H]1[C@H]2[C@H]([C@@H]3[C@@H](O)[C@@H]4[C@H]([C@H](C)[C@H]5O[C@]56OC(=O)[C@@](C)(O)[C@]46C)[C@@]3(C)[C@H]1OC(C)=O)[C@@H](O)C(=O)[C@H]1C[C@@H]3O[C@@H]3[C@H](OC(C)=O)[C@]21C [taccalonolide AJ] | no evidence of antitumor efficacy | no drug detectable | no inhibition of tumor growth | robust and prolonged inhibition of tumor growth |  |  |  |  |  |
| CC(=O)O[C@@H]1[C@H]2[C@H]3[C@H]([C@H](OC(C)=O)[C@H](OC(C)=O)[C@]2(C)[C@H]2[C@H](C)[C@H]4O[C@]45OC(=O)[C@@](C)(O)[C@]5(C)[C@H]12)[C@]1(C)[C@H](C[C@@H]2O[C@@H]2[C@@H]1OC(C)=O)C(=O)[C@@H]3O [taccalonolide AF] | demonstrated antitumor efficacy |  |  |  | 0.0 | observed | no associated weight loss or other toxicities |  |  |
| CC(=O)CC(c1ccccc1)c1c(O)c2ccccc2oc1=O (centres unmarked) [warfarin] |  |  |  |  | 0.0 |  |  | no clearance | 0.0 |
